Calls of active or inactive are those of the source. No cut-off for these calls is given here.
Assays:
[1] = target: T1, Human immunodeficiency virus type 1 reverse transcriptase (Human immunodeficiency virus 1, UniProt Q72547); assay: Inhibition of recombinant His-tagged wild-type HIV-1 group M subtype B BH10 reverse transcriptase-associated RNase H activity harboring p66/p51 hetrodimer expressed in Escherichia coli M15 using GTTTTCTTTTCCCCCCTGAC-30 fluorescein/50-CAAAAGAAAAGGGGGGACUG-30 Dabcyl RNA/DNA template-primer as substrate incubated for 1 hr by multilabel counter plate reader analysis
Procedure, shortened: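 His-tagged p66/p51 RT was expressed in E. coli M15, with mutations placed in p66 by site-directed mutagenesis. The mix held 50 mM Tris HCl pH 7.8, 6 mM MgCl2, 1 mM DTT, 80 mM KCl, 250 nM fluorescein/Dabcyl RNA/DNA hybrid and serial compound dilutions, with no preincubation. Reactions were started with enzyme (wt, R448A, K451A 20 ng; K540A 40 ng; N474A 500 ng), run 1 h at 37 °C and read at 490/528 nm. Duplicates were repeated at least twice; IC50 is mean ± SD.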

[2] = Metal chelating activity assessed as Mg2+-compound complex formation at 4.1 x 10^-5 M by UV-visible spectrophotometric titration analysis; details: dose 4.1 10^-5M
Procedure, shortened: (§1)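 Compound in absolute ethanol, titrated with MgCl2 stock solutions (4 10–5 to 0.2 M, diluted in ethanol). UV–vis spectra were recorded from 230 to 370 or 600 nm against ethanol in a 1 cm quartz cuvette, in triplicate. Stoichiometry was found by Job's method using equimolar metal/ligand mixtures. ΔA was plotted against ligand mole fraction, and the maximum was located by linear regression.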

[3] = Metal chelating activity assessed as Mg2+-compound complex formation at 3.8 x 10^-5M by UV-visible spectrophotometric titration analysis; details: dose 3.8 10^-5M; procedure, shortened: as §1
[4] = target: Human immunodeficiency virus type 1 integrase (Human immunodeficiency virus 1, UniProt Q7ZJM1); assay: Inhibition of recombinant His-tagged HIV-1 NL4-3 integrase expressed in Escherichia coli BL21 pLys using GTGTGGAAAATCTCTAGCA/ACTGCTAGAGATTTTCCACAC as DNA substrate incubated for 2 hrs by densitometric analysis
Chain of Human immunodeficiency virus type 1 integrase (Q7ZJM1 whole entry): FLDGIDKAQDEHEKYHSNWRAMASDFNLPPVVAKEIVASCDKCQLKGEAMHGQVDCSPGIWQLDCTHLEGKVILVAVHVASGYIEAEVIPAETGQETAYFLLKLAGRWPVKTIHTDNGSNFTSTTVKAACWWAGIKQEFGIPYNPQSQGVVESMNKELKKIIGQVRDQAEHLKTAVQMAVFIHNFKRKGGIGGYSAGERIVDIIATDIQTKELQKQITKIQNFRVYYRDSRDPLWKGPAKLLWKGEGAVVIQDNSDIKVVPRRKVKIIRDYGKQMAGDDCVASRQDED

[5] = Selectivity index, ratio of CC50 for cytotoxicity against human HeLa-CD4-LTR-beta-gal cells to EC50 for antiviral activity against HIV 1 infected in human HeLa-CD4-LTR-beta-gal cells; format: toxicity, cell-based; details: read-out: Ratio CC50/EC50
Procedure, shortened: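 Selectivity index is CC50/EC50. Both values come from HeLa-CD4-LTR-β-gal cells at 24 h. EC50 is from β-galactosidase readout after infection with in-house HIV-1 (H9-laï coculture). CC50 is from the CellTiter 96 AQueous One proliferation assay.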

[6] = target: T1, Human immunodeficiency virus type 1 reverse transcriptase; assay: Inhibition of HIV-1 reverse transcriptase associated RNA-dependent DNA polymerase activity using poly(A)-oligo(dT) as template/primer incubated for 30 mins by multilabel counter plate reader analysis

Row | IC50 [4] [µM] | SMILES | IC50 [1] [µM] | further results
1 |  | COc1ccc2c(c1)c(=O)c(C(=O)O)cn2Cc1ccc(F)cc1 | > 100 | 
2 |  | CCOC(=O)c1cn(Cc2ccc(F)cc2)c2ccc(OC)cc2c1=O | > 100 | 
3 |  | O=C(O)c1cn(Cc2ccc(F)cc2)c2ccccc2c1=O | > 100 | 
4 |  | O=C(O)c1cn(Cc2ccc(F)cc2)c2ccc(C(F)(F)F)cc2c1=O | > 100 | 
5 |  | CCOC(=O)c1cn(Cc2ccc(F)cc2)c2ccc(OCCCN(C)C)cc2c1=O | > 100 | 
6 |  | CCOC(=O)c1cn(Cc2ccc(F)cc2)c2ccc(OCc3cccc4ccccc34)cc2c1=O |  | Activity [2]: Active
7 | > 100 | O=C(O)c1cn(Cc2ccc(F)cc2)c2ccc(OCc3cccc4ccccc34)cc2c1=O |  | Activity [3]: Active
8 | > 100 | CCOC(=O)/C=C/C(=O)/C=C/c1cccn1Cc1ccccc1Cl |  | selectivity ratio [5]: > 13.7
9 |  | O=C(/C=C/c1ccc2c(c1)c(=O)c(C(=O)O)cn2Cc1ccc(F)cc1)c1ccccc1 |  | IC50 [6]: > 100 µM
10 |  | CCOC(=O)c1cn(Cc2ccc(F)cc2)c2ccc(O)cc2c1=O | > 100 | 
11 |  | CCOC(=O)c1cn(Cc2ccc(F)cc2)c2ccc(S(C)(=O)=O)cc2c1=O | > 100 | 
12 |  | CCOC(=O)c1cn(Cc2ccc(F)cc2)c2ccc(OCc3ccc(-c4ccccc4)cc3)cc2c1=O | > 100 | 
13 | > 100 | O=C(O)c1cn(Cc2ccc(F)cc2)c2ccc(OCc3cccc(Cl)c3Cl)cc2c1=O |  | 
14 | > 100 | CC(=O)c1ccc2c(c1)c(=O)c(C(=O)O)cn2Cc1ccc(F)cc1 |  | 
15 |  | N#Cc1ccc2c(c1)c(=O)c(C(=O)O)cn2Cc1ccc(F)cc1 | > 100 | 
16 | > 100 | O=C(O)c1cn(Cc2ccc(F)cc2)c2ccc(OCc3ccc4c(c3)OCO4)cc2c1=O |  | 
17 | > 250 | O=C(O)c1cn(Cc2ccc(F)cc2)c2ccc(OCc3ccc(-c4ccccc4)cc3)cc2c1=O |  | 
18 | > 100 | CCOC(=O)c1cn(Cc2ccc(F)cc2)c2ccc(C(C)=O)cc2c1=O |  | 
19 |  | CCOC(=O)c1cn(Cc2ccc(F)cc2)c2ccc(C#N)cc2c1=O | > 100 | 

From ChEMBL document CHEMBL5096188, “Quinolinonyl Non-Diketo Acid Derivatives as Inhibitors of HIV-1 Ribonuclease H and Polymerase Functions of Reverse Transcriptase” (J Med Chem, 2021)
